Measurements: ChEMBL document CHEMBL1914440, “Discovery of potent, selective, and orally bioavailable alkynylphenoxyacetic acid CRTH2 (DP2) receptor antagonists for the treatment of allergic inflammatory diseases” (J Med Chem, 2011)
≈ marks a conversion by molar mass, not a printed value. Blank lines part the entries; values can stand above or below the compound they belong to. Calls of active or inactive are those of the source. No cut-off for these calls is given here.

Assays:
[1] = Half life in BALB/c mouse at 1 mg/kg, iv and 5 mg/kg, po by LC/MS/MS analysis; type: ADME, organism-based; conditions: in vivo
[2] = Thermodynamic solubility of the compound in aqueous solution at pH 7.4; type: physicochemical; conditions: read-out: Therm_solubility
[3] = Percentage unbound in human plasma; type: ADME, cell-free
[4] = molecular target: T1, Prostaglandin D2 receptor 2 (Homo sapiens, UniProt Q9Y5Y4); assay: Displacement of [3H]PGD2 from human CRTH2 expressed in chinese hamster CHO cells by liquid scintillation counting; type: cell-based
T1 sequence (Q9Y5Y4 whole entry): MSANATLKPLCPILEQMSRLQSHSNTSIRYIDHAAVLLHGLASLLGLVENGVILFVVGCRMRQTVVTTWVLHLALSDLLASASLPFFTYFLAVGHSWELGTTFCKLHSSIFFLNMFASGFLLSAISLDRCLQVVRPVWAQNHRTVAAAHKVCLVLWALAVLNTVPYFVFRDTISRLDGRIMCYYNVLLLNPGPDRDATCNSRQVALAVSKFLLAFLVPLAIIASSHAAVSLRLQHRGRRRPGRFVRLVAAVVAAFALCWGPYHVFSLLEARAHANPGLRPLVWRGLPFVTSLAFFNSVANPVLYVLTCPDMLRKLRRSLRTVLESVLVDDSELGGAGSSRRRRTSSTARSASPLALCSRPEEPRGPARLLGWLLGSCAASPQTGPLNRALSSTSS
Method in brief: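 Scintillation proximity competition assay: 2–5 μg human CRTH2 cell membranes, 1.5 nM [3H]PGD2, WGA-SPA beads, 10 mM HEPES/KOH pH 7.4, 10 mM MnCl2, protease inhibitors, 1% DMSO; 90 min, room temperature, shaking. Nonspecific binding defined with 1 μM PGD2. Ki by Cheng–Prusoff, mean of ≥3 independent dose–response experiments.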

[5] = Percentage unbound in mouse plasma; type: ADME, cell-free
[6] = Apparent permeability across human Caco2 cells at 1 uM after 2 hrs by LC/MS/MS analysis; type: ADME, cell-based; conditions: Caco-2
[7] = Clearance in BALB/c mouse at 5 mg/kg, po by LC/MS/MS analysis; type: ADME, organism-based; set-up: dose 5 mg/kg, route oral; conditions: in vivo
[8] = Lipophilicity, log D of the compound at pH 7.4; type: physicochemical; conditions: buffer
[9] = Percentage unbound in rat plasma; type: ADME, cell-free
Mus musculus [10] = assay: Antiinflammatory activity in BALB/c mouse contact hypersensitivity model assessed as inhibition of FITC-mediated ear swelling at 5 mg/kg, ip administered 1 hr prior to and 7 hrs after the FITC-challenge measured 24 hrs after final dose
Mus musculus [11] = assay: Antiinflammatory activity in BALB/c mouse model assessed as inhibition of ovalbumin-induced eosinophil accumulation in bronchoalveolar lavage fluid at 1 mg/kg, ip administered 1 hr prior to and 7 hrs after ovalbumin challenge for 3 days measured 8 hrs after final dose by cell counting; type: functional; conditions: Lung, route intraperitoneal
Method in brief: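 BALB/c mice were immunised with ovalbumin ip on days 0 and 7, then challenged with aerosolised ovalbumin for 30 min on days 15, 16 and 17. Bronchoalveolar lavage was done 8 h after the last challenge. Total cells were counted by haemocytometer, and eosinophils by differential count on DiffQuik-stained cytospins. Results are given as % inhibition, mean ± SEM.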

[12] = molecular target: T2, Prostaglandin D2 receptor (Homo sapiens, UniProt Q13258); assay: Binding affinity to DP1
T2 sequence (Q13258 whole entry): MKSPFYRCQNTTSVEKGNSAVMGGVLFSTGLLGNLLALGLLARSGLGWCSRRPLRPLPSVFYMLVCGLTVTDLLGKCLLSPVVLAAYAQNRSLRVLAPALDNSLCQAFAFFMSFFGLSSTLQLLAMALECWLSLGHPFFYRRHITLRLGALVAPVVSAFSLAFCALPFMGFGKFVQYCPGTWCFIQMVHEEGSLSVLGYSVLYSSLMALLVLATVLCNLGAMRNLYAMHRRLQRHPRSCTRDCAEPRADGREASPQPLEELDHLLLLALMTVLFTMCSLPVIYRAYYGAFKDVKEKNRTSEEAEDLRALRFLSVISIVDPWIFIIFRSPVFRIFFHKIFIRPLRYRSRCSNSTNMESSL

Mus musculus [13] = assay: Antiinflammatory activity in BALB/c mouse model assessed as inhibition of ovalbumin-induced eosinophil accumulation in bronchoalveolar lavage fluid at 30 mg/kg, po administered 1 hr prior to and 7 hrs after ovalbumin challenge for 3 days measured 8 hrs after final dose by cell counting; type: functional; conditions: Lung
Method in brief: (§1)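 Compound given by oral gavage 1 h before and 7 h after each challenge. BAL taken 8 h after the last challenge. Total cells counted by hemocytometer; eosinophils counted on DiffQuik-stained cytospins. Reported as mean % inhibition ± SEM.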

[14] = Oral bioavailability in BALB/c mouse at 5 mg/kg by LC/MS/MS analysis; type: ADME, organism-based; conditions: in vivo
Method in brief: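 Mouse PK after a 5 mg/kg oral dose.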

[15] = molecular target: Prostaglandin E2 receptor EP2 subtype (Homo sapiens) (UniProt P43116); assay: Inhibition of EP2 receptor at 10 uM
Prostaglandin E2 receptor EP2 subtype (Homo sapiens), sequence (P43116 whole entry): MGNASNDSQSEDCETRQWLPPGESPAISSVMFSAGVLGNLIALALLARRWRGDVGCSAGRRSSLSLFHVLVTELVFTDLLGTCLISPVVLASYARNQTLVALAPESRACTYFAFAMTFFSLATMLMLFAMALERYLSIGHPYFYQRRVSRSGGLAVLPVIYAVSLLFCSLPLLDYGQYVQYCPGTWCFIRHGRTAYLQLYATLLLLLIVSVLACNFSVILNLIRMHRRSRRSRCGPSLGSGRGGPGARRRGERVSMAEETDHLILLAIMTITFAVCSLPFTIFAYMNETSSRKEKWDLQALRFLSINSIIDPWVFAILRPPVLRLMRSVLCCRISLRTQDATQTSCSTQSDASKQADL
Method in brief: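 Selectivity screen: panel of 50 receptor and ion-channel targets, tested at 10 μM; EP2 by binding assay; GABA-gated Cl− channel from rat. Result expressed as % inhibition.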

Mus musculus [16] = assay: Antiinflammatory activity in BALB/c mouse model assessed as inhibition of ovalbumin-induced eosinophil accumulation in bronchoalveolar lavage fluid at 10 mg/kg, po administered 1 hr prior to and 7 hrs after ovalbumin challenge for 3 days measured 8 hrs after final dose by cell counting; type: functional; conditions: Lung; method in brief: as §1
Mus musculus [17] = assay: Antiinflammatory activity in BALB/c mouse contact hypersensitivity model assessed as inhibition of FITC-mediated ear swelling at 3 mg/kg, po administered 1 hr prior to and 7 hrs after the FITC-challenge measured 24 hrs after final dose; type: functional
Method in brief: (§2)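 Female 9-week-old BALB/c mice sensitized on days 0 and 1 with 0.5% FITC in acetone/dibutyl phthalate (sham group: vehicle only). Right ear challenged on day 6 with 0.5% FITC. Compound given by oral gavage 1 h before and 7 h after challenge. Ear thickness measured before and 24 h after challenge. Reported as mean % inhibition ± SEM.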

[18] = AUC in BALB/c mouse at 5 mg/kg, po by LC/MS/MS analysis; type: ADME, organism-based; set-up: dose 5 mg/kg, route oral; conditions: plasma
[19] = molecular target: T3, Prostaglandin D2 receptor 2 (Mus musculus, UniProt Q9Z2J6); assay: Displacement of [3H]PGD2 from mouse CRTH2 expressed in human HEK cells by liquid scintillation counting; type: cell-based, HEK293
T3 sequence (Q9Z2J6 whole entry): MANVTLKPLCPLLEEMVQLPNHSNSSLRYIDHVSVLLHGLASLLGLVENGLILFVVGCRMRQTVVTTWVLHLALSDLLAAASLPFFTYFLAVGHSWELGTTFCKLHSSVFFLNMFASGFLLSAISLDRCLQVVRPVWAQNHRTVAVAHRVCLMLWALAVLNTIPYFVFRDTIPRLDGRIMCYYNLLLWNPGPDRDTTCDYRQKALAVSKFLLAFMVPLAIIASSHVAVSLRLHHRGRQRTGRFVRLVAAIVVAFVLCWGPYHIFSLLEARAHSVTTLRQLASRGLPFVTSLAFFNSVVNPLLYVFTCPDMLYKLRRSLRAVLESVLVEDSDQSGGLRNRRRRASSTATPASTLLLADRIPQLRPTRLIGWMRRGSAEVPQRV
Method in brief: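 Mouse CRTH2 cDNA stably expressed in HEK293(EBNA) cells (hygromycin-selected) and membranes made by nitrogen cavitation. SPA competition uses 2–5 μg membranes, 1.5 nM [3H]PGD2, HEPES/KOH pH 7.4 with 10 mM MnCl2, 1% DMSO, 90 min at room temperature. Nonspecific binding defined with 1 μM PGD2. Ki by Cheng–Prusoff, ≥3 independent experiments.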

[20] = Half life in BALB/c mouse at 5 mg/kg, po by LC/MS/MS analysis; type: ADME, organism-based; set-up: dose 5 mg/kg, route oral; conditions: in vivo
[21] = Intrinsic clearance in rat liver microsomes assessed per mg of protein at 1 uM by LC/MS/MS analysis; type: ADME, Microsome
[22] = Intrinsic clearance in human liver microsomes assessed per mg of protein at 1 uM by LC/MS/MS analysis; type: ADME, Microsome
[23] = Solubility of the compound at pH 1.2; type: physicochemical; conditions: buffer
[24] = Half life in BALB/c mouse at 1 mg/kg, iv by LC/MS/MS analysis; type: ADME, organism-based; set-up: dose 1 mg/kg, route intravenous; conditions: in vivo
Mus musculus [25] = assay: Antiinflammatory activity in BALB/c mouse model assessed as inhibition of ovalbumin-induced eosinophil accumulation in bronchoalveolar lavage fluid at 3 mg/kg, po administered 1 hr prior to and 7 hrs after ovalbumin challenge for 3 days measured 8 hrs after final dose by cell counting; type: functional; conditions: Lung; method in brief: as §1
[26] = molecular target: T2, Prostaglandin D2 receptor; assay: Antagonist activity at DP1 by cAMP functional assay
Method in brief: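 DP1 functional antagonism measured in a cAMP assay.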

[27] = molecular target: Aldo-keto reductase family 1 member B1 (Homo sapiens, UniProt P15121); assay: Antagonist activity at AR; type: functional
[28] = molecular target: T1, Prostaglandin D2 receptor 2; assay: Antagonist activity human CRTH2 expressed in chinese hamster CHO cells assessed as inhibition of PGD2-induced [35S]GTPgamma binding by liquid scintillation counting; type: functional, cell-based
Method in brief: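 10 μg human CRTH2 membranes in 20 mM HEPES/KOH pH 7.4, 10 mM MgCl2, 10 μg/mL saponin, 3 μM GDP, 150 mM NaCl, 2% DMSO, 30 °C. Preincubated 10 min, then 0.15 nM [35S]GTPγS for 30 min; stopped by centrifugation. Antagonism tested against 80 nM PGD2. Nonspecific binding with 10 μM GTPγS. Run without BSA.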

[29] = Solubility of the compound at pH 7.4; type: physicochemical; conditions: buffer
Mus musculus [30] = assay: Antiinflammatory activity in BALB/c mouse contact hypersensitivity model assessed as inhibition of FITC-mediated ear swelling at 10 mg/kg, po administered 1 hr prior to and 7 hrs after the FITC-challenge measured 24 hrs after final dose; type: functional; method in brief: as §2
Mus musculus [31] = assay: Antiinflammatory activity in BALB/c mouse contact hypersensitivity model assessed as inhibition of FITC-mediated ear swelling at 30 mg/kg, po administered 1 hr prior to and 7 hrs after the FITC-challenge measured 24 hrs after final dose; type: functional; method in brief: as §2

half-life [1]: 4.4 h | solubility thermodynamic [2]: 0.193 mg/mL (≈ 489 µM) | fraction unbound [3]: 0.033 | Ki [4]: 0.037 µM | fraction unbound [5]: 0.034 | Papp at 2 h, 1 µM [6]: 18 nm/s | CL/F [7]: 0.8 L/h/kg | logD [8]: -1.4 | fraction unbound [9]: 0.057
Structure (SMILES): CN(C)S(=O)(=O)c1cncc(C#Cc2cc(Cl)ccc2OCC(=O)O)c1

Structure (SMILES): C[C@@H]1C[C@H]2[C@@H]3CCC4=CC(=O)C=C[C@]4(C)[C@@]3(F)[C@@H](O)C[C@]2(C)[C@@]1(O)C(=O)CO [DEXAMETHASONE]
inhibition (Mus musculus [10]): Active | inhibition in vivo at 1 mg/kg (Mus musculus [11]): 90%

Ki [12]: 1.58 µM | bioavailability [14]: 80% | inhibition [15]: 54% | AUC [18]: 3.73 µg·h/mL | Ki [19]: 0.0024 µM | half-life [20]: 3.9 h | fraction unbound [3]: 0.004 | microsomal CLint at 1 µM [21]: < 10 µL/min/mg | microsomal CLint at 1 µM [22]: < 10 µL/min/mg | Ki [4]: 0.002 µM | solubility [23]: < 0.002 mg/mL | fraction unbound [5]: 0.008 | half-life [24]: 1.7 h | Papp at 2 h, 1 µM [6]: 52 nm/s | IC50 [26]: 10 µM | IC50 [27]: 0.172 µM | IC50 [28]: 0.007 µM | CL/F [7]: 1 L/h/kg | solubility [29]: 0.242 mg/mL (≈ 595 µM) | fraction unbound [9]: 0.004
Structure (SMILES): CCCS(=O)(=O)c1ccc(C)c(C#Cc2cc(Cl)ccc2OCC(=O)O)c1
inhibition in vivo at 30 mg/kg (Mus musculus [13]): 81% | inhibition in vivo at 10 mg/kg (Mus musculus [16]): 54% | inhibition in vivo at 3 mg/kg (Mus musculus [17]): 23% | inhibition in vivo at 3 mg/kg (Mus musculus [25]): 29% | inhibition in vivo at 10 mg/kg (Mus musculus [30]): 56% | inhibition in vivo at 30 mg/kg (Mus musculus [31]): 52%
